This is a sample that favours compounds with a hit; in the whole collection about 5% have one here.
Mdm2-MdmX inh: human Mdm2/MdmX binding inhibition; O15151+Q00987; SaOS-2 split-luciferase Mdm2/MdmX complementation, luminescence; inhibition, % at 8 µM; 3% of 330,000 active; AID 485346;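 active means inhibition of at least 50% at 8 µM in the primary screen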
Target sequence (O15151 whole entry, looked up): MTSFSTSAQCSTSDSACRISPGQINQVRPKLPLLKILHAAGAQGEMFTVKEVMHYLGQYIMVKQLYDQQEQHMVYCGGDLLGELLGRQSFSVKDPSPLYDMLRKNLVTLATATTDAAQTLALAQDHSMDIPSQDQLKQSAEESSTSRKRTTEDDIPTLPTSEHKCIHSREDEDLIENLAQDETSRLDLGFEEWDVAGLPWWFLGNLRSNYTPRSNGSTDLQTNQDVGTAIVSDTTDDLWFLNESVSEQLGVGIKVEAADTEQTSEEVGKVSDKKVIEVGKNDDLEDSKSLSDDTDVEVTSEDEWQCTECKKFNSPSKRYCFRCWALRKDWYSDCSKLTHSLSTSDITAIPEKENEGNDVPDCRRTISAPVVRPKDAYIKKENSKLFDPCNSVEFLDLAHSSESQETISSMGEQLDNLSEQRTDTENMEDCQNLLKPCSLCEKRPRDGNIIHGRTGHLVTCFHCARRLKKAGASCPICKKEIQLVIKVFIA
Target sequence (Q00987 whole entry, looked up): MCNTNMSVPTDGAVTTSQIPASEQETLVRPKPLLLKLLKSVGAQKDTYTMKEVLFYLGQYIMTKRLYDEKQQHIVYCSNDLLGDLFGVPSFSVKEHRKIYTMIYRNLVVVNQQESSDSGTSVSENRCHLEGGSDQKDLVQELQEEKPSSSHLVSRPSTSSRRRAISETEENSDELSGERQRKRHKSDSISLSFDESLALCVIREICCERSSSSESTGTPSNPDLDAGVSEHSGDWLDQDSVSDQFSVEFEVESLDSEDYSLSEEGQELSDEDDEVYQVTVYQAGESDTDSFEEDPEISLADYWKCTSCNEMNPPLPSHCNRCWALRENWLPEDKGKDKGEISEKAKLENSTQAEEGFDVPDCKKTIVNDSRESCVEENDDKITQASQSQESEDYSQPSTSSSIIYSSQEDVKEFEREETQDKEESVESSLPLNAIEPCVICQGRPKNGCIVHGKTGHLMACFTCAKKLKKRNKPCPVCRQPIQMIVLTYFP
Beta cell apopt: blocks beta cell apoptosis; INS-1E cytokine-induced death, ATP luminescence, 48 h; percent of positive-control rescue, neutral wells zero; protection from apoptosis, % (concentration not given with the values); 0.8% of 300,000 active; AID 435005;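 active means Every replicate reaches about 75%, or at least half do and their mean reaches it too, limit read from the data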;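 further: 0% = cytokine-treated negative control wells and 100% = positive control rescue; higher means more ATP so stronger rescue from cytokine killing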
CSC inhib: blocks cancer stem cells; AID 2717; inhibition, % at 7.5 µM; cancer stem cell-like cells viability, luminescence; 1.1% of 300,000 active; in the data active means inhibition above about 75%; tested in HMLE shEcad cells
UPR XBP1 act: adaptive UPR (XBP1) activation; CHO-XBP1 luciferase reporter, IRE1-XBP1 UPR activation, luminescence; percent of tunicamycin response, DMSO as zero; activation, % at 20 µM; 0.33% of 330,000 active; AID 463104;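 active means versus positive control, 20 µM dose yields 30% or more activation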;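 further: 100% = tunicamycin at 10 µg/mL and 0% = DMSO only wells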
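assay system = CHO-XBP1 luciferase reporter cells | amount = 1000 cells/well | buffer or medium = F12 plus 10% FBS | compound dosing = single point, 20 µM final compound, 1% DMSO | incubation = 16-18 h cell attachment at 37 °C, then 6 h compound exposure | detection = Steady-Glo luminescence read | controls = tunicamycin 10 µg/mL and vehicle-only wells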
CHOP UPR activ: activators of apoptotic arm of unfolded protein response (CHOP) | CHO-CHOP luciferase reporter, UPR activation, luminescence; percent of tunicamycin response over DMSO baseline | activation, % at 10 µM | 0.34% of 330,000 active | AID 449763;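 active means at 10 µM dose, activation of 40% or more, normalized to positive control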;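 further: 100% = tunicamycin at 10 µg/mL and 0% = DMSO alone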
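Evaluation: % reporter activation, DMSO baseline versus tunicamycin full activation; System: CHO-CHOP luciferase reporter cell line; Input: 500 cells/well; Incubation: 6 h compound treatment, 37 °C; Measured by: Steady-Glo luciferase luminescence; Dosing: one dose, 10 µM in 0.5% DMSO; Buffer or medium: F12 medium, 10% FBS; Benchmarks: positive tunicamycin 10 µg/mL, negative DMSO alone.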
T cruzi repl: T. cruzi replication inhibition; T. cruzi beta-gal in NIH3T3, luminescence, 90 h; inhibition, % (concentration not given with the values); AID 1885; 1.4% of 300,000 active;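 active means mean inhibition across valid replicates above about 55%, limit read from the data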;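 further: signal also drops with host cell toxicity which is not excluded here; 0% = plate median of DMSO wells and 100% = zero luminescence signal; higher percent means less beta-gal luminescence so fewer parasites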
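System – NIH/3T3 host cells with β-galactosidase reporter T. cruzi · Doses – single 50 nL compound addition per well in DMSO · Reagent – 5000 T. cruzi trypomastigotes/well · Medium – Low-serum DMEM with 2% FBS · Timing – ≥90 h infection period, 3 h prior cell attachment · Evaluation – parasite load inhibition, % · Technique – GalScreen luminescence, 60 min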
Mdm2-MdmX conf: human Mdm2/MdmX binding inhibition, confirmed. shares compounds with Mdm2-MdmX inh. luminescent assay. inhibition, % at 8 µM. 55% of 10,000 active; in the data active means inhibition above about 40%
Full FLuc ctr: full-length luciferase inhibition in Mdm2/MdmX counter-screen; shares compounds with Mdm2-MdmX inh; inhibition, % at 8 µM; SaOS-2 full-length luciferase counterscreen, luminescence; 77% of 6,200 active; AID 504607;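 active means mean inhibition at 8 µM reaching about 37%, which flags the compound as non-specific, limit read from the data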;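 further: p53-null SaOS-2 cells with luciferase driven by a doxycycline-inducible promoter; compound on cells about two nights before reading with doxycycline added after day one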
An asterisk follows results filed as active.

For COc1ccc(NC(=O)c2cc(=O)c3ccccc3o2)cc1Cl the results were Mdm2-MdmX inh 52.0*, Beta cell apopt 7.0, CSC inhib 1.4, UPR XBP1 act -1.8, CHOP UPR activ -0.8, T cruzi repl 2.1, Mdm2-MdmX conf 46.6* and Full FLuc ctr 94.8*.
N#C/C(=C(/O)COC(=O)CCC1CCCCC1)c1nc2ccccc2[nH]1 was read as Mdm2-MdmX inh 66.3*, Beta cell apopt 0.6, UPR XBP1 act -2.1, CHOP UPR activ 0.0, T cruzi repl -6.2 and Mdm2-MdmX conf 5.5.
For OC(COCc1ccc(Cl)cc1)CN1CCCCC1 (stereo not drawn) the results were Mdm2-MdmX inh 14.5, CSC inhib 6.8, UPR XBP1 act -0.9, CHOP UPR activ 0.5 and T cruzi repl 8.4.
Screening O=C(COc1coc(CN2CCN(c3ccccc3)CC2)cc1=O)Nc1ccc(F)cc1 returned Mdm2-MdmX inh 2.7, CSC inhib -1.8, UPR XBP1 act -1.1, CHOP UPR activ 1.4 and T cruzi repl -11.7.
O=C(CCN1C(=O)/C(=C/c2ccccc2Cl)SC1=S)N1CCCC1 was read as Mdm2-MdmX inh 62.0*, Beta cell apopt -155.0, CSC inhib 13.0, UPR XBP1 act -6.7, CHOP UPR activ 19.9, T cruzi repl -26.0 and Mdm2-MdmX conf 23.9.
`O=C(CCCn1c(=S)[nH]c2cc3c(cc2c1=O)OCO3)NCc1cccc(Cl)c1` gave Mdm2-MdmX inh 7.5, Beta cell apopt 1.7, CSC inhib -11.5, UPR XBP1 act -2.5, CHOP UPR activ -0.7 and T cruzi repl 3.5.
Screening COc1ccc(NC(=O)CSc2ncnc3c2sc2ccccc23)c(OC)c1 returned Mdm2-MdmX inh 88.3*, Beta cell apopt 7.9, CSC inhib 40.8, UPR XBP1 act 1.1, CHOP UPR activ 2.1, T cruzi repl -13.8 and Mdm2-MdmX conf 16.2.
COc1cccc(-c2cc(=O)c3cc(NC(=O)c4ccc(N(C)C)cc4)ccc3[nH]2)c1 was read as Mdm2-MdmX inh 65.0*, Beta cell apopt 4.3, CSC inhib inconclusive, UPR XBP1 act 20.2, CHOP UPR activ 0.5, T cruzi repl 23.0, Mdm2-MdmX conf 60.0* and Full FLuc ctr 71.1*.
For O=C1c2ccccc2-c2n[nH]c3cccc1c23 the results were Mdm2-MdmX inh 53.4*, UPR XBP1 act 7.8, CHOP UPR activ 4.4 and Mdm2-MdmX conf 32.4.
`COc1ccc(CNS(=O)(=O)CCNC(=O)c2cccc(OC)c2)cc1` gave Mdm2-MdmX inh 4.0, Beta cell apopt -6.8, CSC inhib -5.9, UPR XBP1 act -3.6, CHOP UPR activ 0.5 and T cruzi repl -3.7.
`c1ccc(OCCOCCN2CCN(C(c3ccccc3)c3ccccc3)CC2)cc1` gave Mdm2-MdmX inh 52.0*, Beta cell apopt 1.4, CSC inhib 0.6, UPR XBP1 act 1.9, CHOP UPR activ 2.4, T cruzi repl 24.4 and Mdm2-MdmX conf 15.1.
Screening CCCCc1nnc(NC(=O)CCS(=O)(=O)c2ccc(C)cc2)s1 returned Mdm2-MdmX inh 56.6*, Beta cell apopt -26.9, CSC inhib 18.2, UPR XBP1 act -2.5, CHOP UPR activ -1.8 and Mdm2-MdmX conf -4.6.
`OCCN1CCN(C2Cc3cc(Cl)ccc3Sc3ccc(Cl)cc32)CC1` (stereo not drawn) (tested in a mixture with another compound) gave Mdm2-MdmX inh 59.2*, Beta cell apopt 100.5*, UPR XBP1 act 2.3, CHOP UPR activ 0.1, T cruzi repl 14.2 and Mdm2-MdmX conf 30.1.
Screening Cc1cc(C(=O)COC(=O)c2ccco2)c(C)n1Cc1ccco1 returned Mdm2-MdmX inh 63.5*, Beta cell apopt -2.7, CSC inhib -12.7, UPR XBP1 act -11.9, CHOP UPR activ -8.2, T cruzi repl 8.0, Mdm2-MdmX conf 82.0* and Full FLuc ctr 98.2*.
`Nc1c(C(=O)CSc2nnc(-c3ccccc3)o2)c(=O)[nH]c(=O)n1C1CC1` gave Mdm2-MdmX inh 49.7, Beta cell apopt -3.6, CSC inhib -6.5, UPR XBP1 act 6.9 and CHOP UPR activ 3.2.
`CNC(=O)c1cc2cc(Cl)cc(OC)c2oc1=O` gave Mdm2-MdmX inh 12.6, Beta cell apopt -1.4, CSC inhib -1.2, UPR XBP1 act -5.1, CHOP UPR activ -0.1 and T cruzi repl -14.6.
COc1ccc(/C=C/C(=O)Nc2ccc(OC)nc2)cc1 was read as Mdm2-MdmX inh 8.3, Beta cell apopt -10.8, CSC inhib 15.5, UPR XBP1 act 0.4, CHOP UPR activ 3.2 and T cruzi repl -3.6.
For COc1cc(OCc2ccccc2)c(C(=O)/C=C/c2ccc3c(c2)OCO3)c(OC)c1OC the results were Mdm2-MdmX inh 70.1*, Beta cell apopt -6.9, CSC inhib 37.1, UPR XBP1 act 0.6, CHOP UPR activ 1.4, T cruzi repl 44.2 and Mdm2-MdmX conf 36.7.
For O=C(NC1CCCC1)C(c1ccc(F)cc1)N(Cc1ccccc1Cl)C(=O)CCl (stereo not drawn) the results were Mdm2-MdmX inh 55.2*, Beta cell apopt -6.0, CSC inhib 6.9, UPR XBP1 act 6.5, CHOP UPR activ 10.0, T cruzi repl -10.3 and Mdm2-MdmX conf 20.5.
`COc1ccc(C(=O)NC(C)c2ccccc2)cc1Br` (stereo not drawn) gave Mdm2-MdmX inh 0.0, Beta cell apopt 0.5, CSC inhib -5.0, UPR XBP1 act -5.1, CHOP UPR activ -1.8 and T cruzi repl -4.3.
Screening Cc1cc(N/N=C/c2ccccc2O)nc(-c2ccccc2O)n1 returned Mdm2-MdmX inh 72.1*, Beta cell apopt 69.3, CSC inhib 54.3, UPR XBP1 act 4.2, CHOP UPR activ 3.7, T cruzi repl 34.7, Mdm2-MdmX conf 72.2* and Full FLuc ctr 46.4*.
`Cn1nc(C(=O)NNC(=O)CCc2ccccc2Cl)c2ccccc2c1=O` gave Mdm2-MdmX inh 15.3, Beta cell apopt -15.7, CSC inhib -5.5, UPR XBP1 act -1.9, CHOP UPR activ -0.4 and T cruzi repl -12.6.
Screening O=C(C(Cc1ccccc1)n1cccc1)N1CCN(c2ccccc2)CC1 (stereo not drawn) returned Mdm2-MdmX inh -34.6, Beta cell apopt -0.9, CSC inhib -11.7, UPR XBP1 act 0.0, CHOP UPR activ 0.7 and T cruzi repl 13.1.
